# In ChEMBL document CHEMBL4406880, “Design, synthesis, and bioactivity of dihydropyrimidine derivatives as kinesin spindle protein inhibitors” (Bioorg Med Chem, 2019):
# Experiments:
# Assay type in all cases: functional
# LOX IMVI = experiment: Growth inhibition of human LOXIMVI cells assessed as growth percentage at 10 uM incubated for 48 hrs by sulforhodamine B assay relative to control; conditions: read-out: Activity
# In short: (§1)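 NCI-60 one-dose screen. Cells in RPMI 1640 with 5% FBS and 2 mM L-glutamine, seeded at 5,000–40,000 cells/well according to doubling time, and preincubated overnight at 37 °C, 5% CO2. A time-zero plate was TCA-fixed at drug addition. Compound from DMSO stock, final 10 µM, 48 h; DMSO vehicle controls. Fixation with TCA, 10% final (16% for suspension cells). SRB stain, Tris solubilization, A515. Result given as % growth versus untreated cells.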
# CAKI-1 = experiment: Growth inhibition of human Caki1 cells assessed as growth percentage at 10 uM incubated for 48 hrs by sulforhodamine B assay relative to control; conditions: CAKI-1, 48 h, read-out: Activity
# In short: (§2)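 NCI-60 one-dose screen: cells in RPMI 1640 with 5% FBS and 2 mM L-glutamine, plated at 5,000–40,000 cells/well and preincubated 24 h at 37 °C, 5% CO2. Compound is added from a DMSO stock to a final 10 µM and incubated 48 h. Cells are TCA-fixed and stained with sulforhodamine B, read at 515 nm. Output is % growth versus untreated control, with a time-zero plate.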
# MOLT-4 = experiment: Growth inhibition of human MOLT4 cells assessed as growth percentage at 10 uM incubated for 48 hrs by sulforhodamine B assay relative to control; conditions: MOLT-4, 48 h, read-out: Activity; in short: as §1
# SR = experiment: Growth inhibition of human SR cells assessed as growth percentage at 10 uM incubated for 48 hrs by sulforhodamine B assay relative to control; conditions: read-out: Activity
# In short: (§3)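 NCI-60 single-dose screen. Cells were grown in RPMI 1640 with 5% FBS and 2 mM L-glutamine and plated at 5,000–40,000 cells/well. After an overnight preincubation at 37 °C in 5% CO2, compound was added at a final 10 µM from a DMSO stock, with DMSO/PBS controls. After 48 h, cells were TCA-fixed and stained with 0.4% SRB, and absorbance was read at 515 nm. Growth is given as a percentage of untreated control.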
# MCF7 = experiment: Growth inhibition of human MCF7 cells assessed as growth percentage at 10 uM incubated for 48 hrs by sulforhodamine B assay relative to control; conditions: MCF7, 48 h, read-out: Activity; in short: as §1
# KM12 = experiment: Growth inhibition of human KM12 cells assessed as growth percentage at 10 uM incubated for 48 hrs by sulforhodamine B assay relative to control; conditions: KM12, 48 h, read-out: Activity; in short: as §1
# EKVX = experiment: Growth inhibition of human EKVX cells assessed as growth percentage at 10 uM incubated for 48 hrs by sulforhodamine B assay relative to control; conditions: read-out: Activity; in short: as §2
# MDA-MB-231 = experiment: Growth inhibition of human MDA-MB-231 cells assessed as growth percentage at 10 uM incubated for 48 hrs by sulforhodamine B assay relative to control; conditions: MDA-MB-231, 48 h, read-out: Activity; in short: as §1
# SNB-75 = experiment: Growth inhibition of human SNB75 cells assessed as growth percentage at 10 uM incubated for 48 hrs by sulforhodamine B assay relative to control; conditions: SNB-75, 48 h, read-out: Activity; in short: as §3
# IGROV-1 = experiment: Growth inhibition of human IGROV1 cells assessed as growth percentage at 10 uM incubated for 48 hrs by sulforhodamine B assay relative to control; conditions: IGROV-1, 48 h, read-out: Activity; in short: as §1
# SK-MEL-28 = experiment: Growth inhibition of human SK-MEL-28 cells assessed as growth percentage at 10 uM incubated for 48 hrs by sulforhodamine B assay relative to control; conditions: SK-MEL-28, 48 h, read-out: Activity; in short: as §3
# M14 = experiment: Growth inhibition of human M14 cells assessed as growth percentage at 10 uM incubated for 48 hrs by sulforhodamine B assay relative to control; conditions: M14, 48 h, read-out: Activity; in short: as §1
# DU-145 = experiment: Growth inhibition of human DU145 cells assessed as growth percentage at 10 uM incubated for 48 hrs by sulforhodamine B assay relative to control; conditions: DU-145, 48 h, read-out: Activity; in short: as §2
# SNB-19 = experiment: Growth inhibition of human SNB19 cells assessed as growth percentage at 10 uM incubated for 48 hrs by sulforhodamine B assay relative to control; conditions: SNB-19, 48 h, read-out: Activity; in short: as §3
# MDA-MB-435 = experiment: Growth inhibition of human MDA-MB-435 cells assessed as growth percentage at 10 uM incubated for 48 hrs by sulforhodamine B assay relative to control; conditions: MDA-MB-435, 48 h, read-out: Activity; in short: as §1
# NCI/ADR-RES = experiment: Growth inhibition of human NCI/ADR-RES cells assessed as growth percentage at 10 uM incubated for 48 hrs by sulforhodamine B assay relative to control; conditions: read-out: Activity; in short: as §1
# RPMI-8226 = experiment: Growth inhibition of human RPMI8226 cells assessed as growth percentage at 10 uM incubated for 48 hrs by sulforhodamine B assay relative to control; conditions: RPMI-8226, 48 h, read-out: Activity; in short: as §3
# UACC-257 = experiment: Growth inhibition of human UACC257 cells assessed as growth percentage at 10 uM incubated for 48 hrs by sulforhodamine B assay relative to control; conditions: UACC-257, 48 h, read-out: Activity; in short: as §3
# HOP-92 = experiment: Growth inhibition of human HOP92 cells assessed as growth percentage at 10 uM incubated for 48 hrs by sulforhodamine B assay relative to control; conditions: HOP-92, 48 h, read-out: Activity; in short: as §1
# Hs-578T = experiment: Growth inhibition of human Hs 578T cells assessed as growth percentage at 10 uM incubated for 48 hrs by sulforhodamine B assay relative to control; conditions: read-out: Activity; in short: as §1
# T47D = experiment: Growth inhibition of human T47D cells assessed as growth percentage at 10 uM incubated for 48 hrs by sulforhodamine B assay relative to control; conditions: read-out: Activity; in short: as §3
# U-251 = experiment: Growth inhibition of human U251 cells assessed as growth percentage at 10 uM incubated for 48 hrs by sulforhodamine B assay relative to control; conditions: U-251, 48 h, read-out: Activity; in short: as §3
# SK-OV-3 = experiment: Growth inhibition of human SKOV3 cells assessed as growth percentage at 10 uM incubated for 48 hrs by sulforhodamine B assay relative to control; conditions: SK-OV-3, 48 h, read-out: Activity; in short: as §3
# PC-3 = experiment: Growth inhibition of human PC3 cells assessed as growth percentage at 10 uM incubated for 48 hrs by sulforhodamine B assay relative to control; conditions: PC-3, 48 h, read-out: Activity; in short: as §3
# OVCAR-5 = experiment: Growth inhibition of human OVCAR5 cells assessed as growth percentage at 10 uM incubated for 48 hrs by sulforhodamine B assay relative to control; conditions: OVCAR-5, 48 h, read-out: Activity; in short: as §3
# A549 = experiment: Growth inhibition of human A549/ATCC cells assessed as growth percentage at 10 uM incubated for 48 hrs by sulforhodamine B assay relative to control; conditions: A549, 48 h, read-out: Activity; in short: as §2
# COLO 205 = experiment: Growth inhibition of human COLO205 cells assessed as growth percentage at 10 uM incubated for 48 hrs by sulforhodamine B assay relative to control; conditions: COLO 205, 48 h, read-out: Activity; in short: as §2
smiles,measurement,setting,value
O=C1C2=C(NC(=S)NC2c2ccc3c(c2)OCO3)c2ccccc21 (racemic),growth at 10 µM,LOX IMVI,99.2%
same,growth at 10 µM,CAKI-1,87.4%
same,growth at 10 µM,MOLT-4,104%
same,growth at 10 µM,SR,107%
same,growth at 10 µM,MCF7,96.8%
same,growth at 10 µM,KM12,109%
same,growth at 10 µM,EKVX,102%
same,growth at 10 µM,MDA-MB-231,104%
same,growth at 10 µM,SNB-75,81%
same,growth at 10 µM,IGROV-1,104%
same,growth at 10 µM,SK-MEL-28,123%
same,growth at 10 µM,M14,110%
same,growth at 10 µM,DU-145,112%
same,growth at 10 µM,SNB-19,100%
same,growth at 10 µM,MDA-MB-435,107%
same,growth at 10 µM,NCI/ADR-RES,103%
same,growth at 10 µM,RPMI-8226,103%
same,growth at 10 µM,UACC-257,102%
same,growth at 10 µM,HOP-92,95%
same,growth at 10 µM,Hs-578T,96.8%
same,growth at 10 µM,T47D,99%
same,growth at 10 µM,U-251,97.8%
same,growth at 10 µM,SK-OV-3,103%
same,growth at 10 µM,PC-3,96.3%
same,growth at 10 µM,OVCAR-5,106%
same,growth at 10 µM,A549,107%
same,growth at 10 µM,COLO 205,113%
CC(=O)N1C(=S)NC(C)=C(C(=O)OCC(C)C)C1c1ccc2c(c1)OCO2 (racemic),growth at 10 µM,LOX IMVI,97.5%
same,growth at 10 µM,CAKI-1,96.2%
same,growth at 10 µM,MOLT-4,95.1%
same,growth at 10 µM,SR,80%
same,growth at 10 µM,MCF7,104%
same,growth at 10 µM,KM12,93.8%
same,growth at 10 µM,EKVX,99.8%
same,growth at 10 µM,MDA-MB-231,88.7%
same,growth at 10 µM,SNB-75,92.2%
same,growth at 10 µM,IGROV-1,112%
same,growth at 10 µM,SK-MEL-28,105%
same,growth at 10 µM,M14,96.4%
same,growth at 10 µM,DU-145,99.6%
same,growth at 10 µM,SNB-19,97.9%
same,growth at 10 µM,MDA-MB-435,95.5%
same,growth at 10 µM,NCI/ADR-RES,97%
same,growth at 10 µM,RPMI-8226,54.8%
same,growth at 10 µM,UACC-257,99.5%
same,growth at 10 µM,HOP-92,80.6%
same,growth at 10 µM,Hs-578T,89.2%
same,growth at 10 µM,T47D,66.7%
same,growth at 10 µM,U-251,87.5%
same,growth at 10 µM,SK-OV-3,100%
same,growth at 10 µM,PC-3,81.2%
same,growth at 10 µM,OVCAR-5,99.4%
same,growth at 10 µM,A549,95.9%
same,growth at 10 µM,COLO 205,101%
